# Apaf-1 act: activators of human Apaf-1 apoptosome | O14727 | Apaf-1 apoptosome caspase-3 activation, DEVD-Rh110 fluorescence; active compounds read low | activity change, negative = activation, % at 20 µM | actives 0.31% (n = 330,000) | AID 489031;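 active = activity change at or below -40% at 20 µM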
# Target sequence (O14727 whole entry, looked up): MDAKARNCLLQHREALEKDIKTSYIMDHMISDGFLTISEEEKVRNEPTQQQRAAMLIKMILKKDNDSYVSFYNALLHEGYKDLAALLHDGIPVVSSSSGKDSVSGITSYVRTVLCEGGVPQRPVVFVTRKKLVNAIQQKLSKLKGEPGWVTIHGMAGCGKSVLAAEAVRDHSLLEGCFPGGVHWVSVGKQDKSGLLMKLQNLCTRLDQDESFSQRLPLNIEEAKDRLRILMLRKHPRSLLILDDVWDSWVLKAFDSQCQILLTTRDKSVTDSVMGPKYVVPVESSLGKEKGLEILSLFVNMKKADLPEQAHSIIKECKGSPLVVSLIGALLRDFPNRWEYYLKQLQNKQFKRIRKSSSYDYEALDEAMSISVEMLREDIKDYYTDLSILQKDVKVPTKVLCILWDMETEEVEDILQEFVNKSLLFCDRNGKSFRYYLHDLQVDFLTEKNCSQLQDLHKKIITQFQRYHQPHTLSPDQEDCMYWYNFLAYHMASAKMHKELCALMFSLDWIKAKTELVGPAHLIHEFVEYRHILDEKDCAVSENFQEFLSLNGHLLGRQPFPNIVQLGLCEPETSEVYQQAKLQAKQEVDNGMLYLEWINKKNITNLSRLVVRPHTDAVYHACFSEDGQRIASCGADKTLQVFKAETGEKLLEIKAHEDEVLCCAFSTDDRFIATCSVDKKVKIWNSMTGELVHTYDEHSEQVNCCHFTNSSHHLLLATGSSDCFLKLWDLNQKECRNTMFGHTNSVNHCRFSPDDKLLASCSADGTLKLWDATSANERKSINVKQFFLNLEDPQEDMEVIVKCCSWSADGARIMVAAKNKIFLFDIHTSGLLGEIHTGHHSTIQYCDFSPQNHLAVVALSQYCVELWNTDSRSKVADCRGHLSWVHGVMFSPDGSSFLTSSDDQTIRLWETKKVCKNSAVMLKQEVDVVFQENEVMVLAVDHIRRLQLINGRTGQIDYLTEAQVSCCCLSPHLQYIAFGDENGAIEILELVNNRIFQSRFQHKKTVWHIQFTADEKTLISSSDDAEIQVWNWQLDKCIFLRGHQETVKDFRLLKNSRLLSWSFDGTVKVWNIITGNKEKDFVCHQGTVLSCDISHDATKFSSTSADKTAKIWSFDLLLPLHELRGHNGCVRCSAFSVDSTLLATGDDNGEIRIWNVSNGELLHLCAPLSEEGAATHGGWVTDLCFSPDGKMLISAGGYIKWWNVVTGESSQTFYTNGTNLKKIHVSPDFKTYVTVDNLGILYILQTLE
#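 System: Reconstituted apoptosome of Apaf-1, cytochrome c, caspase-9, procaspase-3 | Reagent: dATP, cytochrome c, and (Z-DEVD)2-Rh110 caspase-3 substrate | Times: 30 min compound preincubation and 50 min reaction, both room temperature | Detection: Caspase-3-released Rh110 fluorescence, 540 nm emission, 480 nm excitation | Measure: Caspase-3 activity via Apaf-1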
# Rh110 act interf: Rh110 signal interference in Apaf-1 activator counter-screen; fluorescence interference (activity change), % at 20 µM, hits read low; AID 504616; 980 tested, under 10 active; Rh110 fluorescence interference, quenched caspase reaction, Ex480/Em540; shares compounds with Apaf-1 act;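 active = mean activity change at or below -40% when tested at 20 µM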
# Apaf-1 act conf2: confirmation of human Apaf-1 activators; actives 5% (n = 980); activity change, negative = activation, % at 20 µM; reconstituted apoptosome caspase-3 activity, DEVD-Rh110 fluorescence; active compounds read low; AID 504617; shares compounds with Apaf-1 act;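 active = mean activity change at or below -40%, meaning activation of 40% or more, at 20 µM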
# The depositor's hits bear a star; · = no result given; + = active, no number. The list is a sample of the results.
SMILES,Apaf-1 act,Rh110 act interf,Apaf-1 act conf2
Cc1ccccc1Nc1cc2ccccc2c(=O)[nH]1,96,·,·
O=[N+]([O-])c1c(NCCCO)cc(Sc2nc3ccccc3s2)c2nonc12,98,·,·
CSc1ncc(CN2CCc3c([nH]c4ccccc34)C2c2cccc(O)c2)cn1 (stereo unspecified),-158*,-4,14
COc1cc2sc3ccc(-c4ccc(N(C)C)nc4)cc3c(=O)c2cc1OC,44,·,·
COc1ccccc1NC1=C(N2CCCCC2)C(=O)c2ccccc2C1=O,95,·,·
CCOc1ccccc1NC(=O)C(CC(C)C)NC(=O)C1CCCCC1 (stereo unspecified),-53*,2,-1
COc1ccc(-c2ccc(C(c3c(C)[nH][nH]c3=O)c3c(C)[nH][nH]c3=O)o2)c([N+](=O)[O-])c1,75,·,·
O=C(Nc1cccc(C(F)(F)F)c1)c1ccc2nc(-c3ccco3)c(-c3ccco3)nc2c1,66,·,·
COc1ccc(OC)c2sc(N(CCCN(C)C)C(=O)c3ccc(S(=O)(=O)N4CCc5ccccc5C4)cc3)nc12,55,·,·
COc1ccc(CN2CCC(C(=O)Nc3ccc(Oc4cccnc4)cc3)CC2)cc1,58,·,·
CCN(CC)S(=O)(=O)c1cccc(NC(=O)C2SC(=Nc3ccc(C)cc3C)C(C(=O)NCC3CCCO3)=C2N)c1 (stereo unspecified),45,·,·
Cc1ccc(C(=O)N/C(=C\c2ccc(-c3ccccc3[N+](=O)[O-])o2)C(=O)NCCCN(C)C)cc1,56,·,·
CC(C)[C@H](CN1CCC[C@H]1CN1C(N)=NC[C@@H]1Cc1ccccc1)N1C[C@@H](Cc2ccccc2)N(CCc2ccc(Cl)c(Cl)c2)C1=N,82,·,·
O=[N+]([O-])c1cc(Br)c(O)c(C=Nc2ccc(N3CCOCC3)cc2)c1,68,·,·
Cc1c(N=Cc2cccs2)c(=O)n(-c2ccccc2)n1C,-182*,1,8
Brc1ccc(-c2cn3nc4c(nc3n2)CCCC4)cc1,41,·,·
COC(=O)c1c(NC(=O)COc2ccc(Cl)cc2)sc2c1CC(C)(C)NC2(C)C,61,·,·
COc1ccc(-n2c(C)cc(/C=N/Nc3nnc(C)n3N)c2C)cc1,53,·,·
O=C(NCCCN1CCOCC1)c1c(O)c2cc(Br)cc(Br)c2[nH]c1=O,-57*,-9,11
COc1ccc(C(=O)N(C)C(C)c2ccon2)cc1OC1CCN(C(C)C)CC1 (stereo unspecified),-315*,13,14
Cc1cn([C@H]2C[C@H](N=[N+]=[N-])[C@@H](CO)O2)c(=O)[nH]c1=O,-43*,6,-3
Cc1cc(OCC(=O)NCCO)ccc1Cl,-53*,7,11
c1cc(SC2CCCCC2)cc(-c2nc3cnccn3c2NC2CCCCC2)c1,41,·,·
CN1N=C(C(C)(C)C)CC1=O,41,·,·
CCN(CC)CCOC(=O)c1ccc(NC(=O)CCCN2C(=O)S/C(=C/c3ccc(OC)cc3)C2=S)cc1,44,·,·
SMILES,Apaf-1 act,Rh110 act interf,Apaf-1 act conf2
CC1CCCN(C2=C(NS(=O)(=O)c3ccc(Br)cc3)C(=O)c3ccccc3C2=O)C1 (stereo unspecified),51,·,·
CCCCCCCCCn1c2c(c(=N)c3c1CCC3)CCCC2,51,·,·
CCCn1nc(C(=O)Nc2ccc(-n3cnnn3)cc2)c2ccccc2c1=O,71,·,·
COc1ccc(OCc2cc(C(=O)N3CCSCC3)no2)c(Cl)c1,-153*,7,13
C#CCOCCOCCOCCNc1nc(N2CCN(C(=O)CCCCCCCCCCNC(=O)[C@H](CCCCN)n3cc(C[C@@H](C)CC)nn3)CC2)nc(N2CCN(C(=O)CCCCCCCCCCNC(=O)[C@H](CCCN=C(N)N)n3cc(C[C@@H](C)CC)nn3)CC2)n1,55,·,·
CCOC(=O)Cc1csc(N/C(=N/S(=O)(=O)c2ccc(Cl)cc2)c2ccccc2)n1,63,·,·
O=C(NCCCn1ccnc1)C1c2ccccc2Oc2ccccc21,-417*,-3,8
CCN(CC(=O)Nc1cc(S(=O)(=O)N2CCOCC2)ccc1Cl)Cc1ccccc1,42,·,·
CC(=O)Nc1ccc(S(=O)(=O)/N=C2\C(=O)c3ccccc3C([O-])=C2n2cc[n+](-c3ccccn3)c2)cc1,84,·,·
COC(=O)c1ccccc1-c1c2ccc(=N)cc-2oc2cc(N)ccc12,-332*,+,-82*
COc1ccc(C(CNC(=O)c2cccc(NS(=O)(=O)c3ccc(Br)cc3)c2)N(C)C)cc1 (stereo unspecified),-143*,7,11
O=C(c1ccco1)N1CCN(C(c2ccccc2)c2nnnn2Cc2cccs2)CC1 (stereo unspecified),-107*,9,16
CC(=O)Nc1c(I)c(NC(C)=O)c(I)c(C(=O)O)c1I,11,·,·
Cc1cccc2sc(N(CCCN(C)C)C(=O)c3ccc(S(=O)(=O)N4CCc5ccccc5C4)cc3)nc12,63,·,·
Clc1ccc(CSc2nnc3ccccn23)c(Cl)c1,-40*,7,15
C=CCn1c(NC(=O)c2ccccc2Cl)c(C#N)c2nc3ccccc3nc21,96,·,·
C#CCOCCOCCOCCNc1nc(N2CCN(C(=O)CCCCCCCCCCNC(=O)[C@H]([C@@H](C)CC)n3cc(CCCCCN)nn3)CC2)nc(N2CCN(C(=O)CCCCCCCCCCNC(=O)[C@H](CCCCN)n3cc(CCCC(=O)O)nn3)CC2)n1,56,·,·
C=C(C)Cn1c(NCCOC)nc2c1c(=O)[nH]c(=O)n2C,-40*,1,4
CCN1CCc2c(sc(NC(=O)c3cc4ccccc4cc3OC)c2C(N)=O)C1,65,·,·
O=C1NC(=S)N/C1=C/c1cc2c(cc1[N+](=O)[O-])OCO2,88,·,·
O=C(c1cccc(S(=O)(=O)N2CCN(c3ccc(F)cc3)CC2)c1)N1CCCCCCC1,42,·,·
NC(=O)[C@H](Cc1cc2ccccc2s1)NC(=O)[C@@H]1CC2(CC(c3cccc(NC(=O)[C@@H]4CCC(=O)N4)c3)=NO2)CN1C(=O)/C=C/c1c(F)cccc1Cl (stereo partly specified),47,·,·
O=C(COc1ccccc1)N1CCN=C1SCc1ccc(F)cc1,56,·,·
COc1ccc(-c2oc3ncnc(NCCN4CCOCC4)c3c2-c2ccc(OC)cc2)cc1,42,·,·
Cc1[nH][nH]c(=O)c1C(c1ccc(-c2cccc(Cl)c2)o1)c1c(C)[nH][nH]c1=O,87,·,·
SMILES,Apaf-1 act,Rh110 act interf,Apaf-1 act conf2
COc1ccc(NC(=O)c2ccc(-c3ccc(-c4noc(C)n4)cc3C)cc2)cc1N1CCN(C)CC1,57,·,·
Cc1cccc(S(=O)(=O)C(C#N)c2nc3ccccc3nc2N2CCCC2)c1 (stereo unspecified),55,·,·
CN(C)CCCNc1cc(C(C)(C)C)nc2c(-c3ccc(Cl)cc3)cnn12,58,·,·
CSc1nc2c(c(=O)[nH]c(=O)n2C)n1Cc1ccccc1,-48*,3,13
CC(=O)c1ccc(NC(=O)c2noc(C(C)C)c2[N+](=O)[O-])cc1,-127*,5,-4
COc1ccc(NC(=O)CCn2c(=S)[nH]c3ccccc3c2=O)cc1,86,·,·
COCCCNC(=O)c1c(N)n(-c2cccc(S(N)(=O)=O)c2)c2nc3ccccc3nc12,43,·,·
Cc1nn2c(-c3ccncc3)nnc2c2ccccc12,74,·,·
O=C1c2ccccc2[C@@H]2C[C@@H](O)[C@H](Nc3cccc4ccccc34)CCN12,53,·,·
CC(C)Oc1ccc(C(=O)NC2(C(F)(F)F)NC(=O)N(CCCc3ccccc3)C2=O)cc1 (stereo unspecified),-45*,6,17
O=C1NC(=Nc2ccccc2)S/C1=C/c1cccs1,-300*,7,15
COc1ccc(OC)c(C2CC(=O)N3CN(c4cccc(Cl)c4)CSC3=C2C#N)c1 (stereo unspecified),81,·,·
Cc1ccc(S(=O)(=O)Nc2ccccc2F)cc1C(=O)NCc1ccco1,-54*,11,11
O=C1NCCCC2c3cc(O)c4ccccc4c3OC12N1CCCCC1 (stereo unspecified),93,·,·

# From PubChem
